Most compounds without a hit are left out; they make up all but 1.5% or so of the library.
T cell modulator = modulators of CD8 T cell-vesicle binding, primary screen, mouse 2C CD8+ T cells, flow cytometry; 2C CD8+ T cell-vesicle binding; active compounds read low; response (vesicle binding), % at 7 µM; actives 0.068% (n = 330,000);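 active means response, share of CD8 T cells binding vesicles, and their 90th percentile fluorescence all below set limits, cut at about 80% in these data, passing the limit was not always enough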;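 further: values below 100% mean blocked vesicle binding to the CD8+ T cells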
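Benchmarks: naked versus QL9-loaded vesicles / Assay system: purified 2C TCR transgenic mouse naive CD8+ T cells / Technique: high-throughput flow cytometry with anti-B7-1 and anti-CD8 staining / Timing: Cell–vesicle co-incubation 1.5 h at 37 °C, staining 20 min on ice / Read-out: percent CD8+ FL2 mean versus row control / Probe or stimulus: QL9-loaded Drosophila micro-vesicles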
LANA-H2A inh = blockers of LANA interaction with H2A/H2B – biochemical, FP readout, HTS, primary screen; Protein LANA1 (Human herpesvirus 8 type P (isolate GK18)), Q9QR71; cell-free LANA-H2A/H2B peptide, fluorescence polarization; inhibition, % (concentration not given with the values); actives 0.6% (n = 320,000); AID 2629, 2010; in the data active means inhibition mostly above about 10%, no sharp cut-off; inactive means mostly below about 6.7%
Pemphigus Ab inh = inhibitors of pemphigus antibody binding to DSG3, primary screen, biochemical, bead-based, flow cytometry, scFv-GFP. Desmoglein-3 (Homo sapiens), P32926. DSG3-coupled beads, scFv-anti-DSG3-GFP binding; active compounds read low. binding (percent of control), % at 10 µM. actives 0.48% (n = 310,000). AID 588358, 2011;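 active means binding more than 3 SD below its plate's average and above zero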;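 further: hits lower antibody fragment binding to DSG3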
HDAC3 inh = HDAC3 deacetylase inhibitors, primary screen, biochemical, fluorescence, cell-free homogeneous | actives 0.15% (n = 320,000) | recombinant HDAC3, fluorogenic peptide/trypsin coupled | inhibition, % at 8.3 µM | AID 2718, 2010; in the data active means inhibition above about 26%, passing the limit was not always enough
Arrestin-AP2 inh = inhibitors of beta-arrestin/AP2 binding, primary screen, biochemical, GPCR trafficking, flow cytometry; beta-arrestin 1 C-terminal peptide binding to AP2 beta2-adaptin appendage (human); FITC-arrestin peptide / GST-AP2 beads; AP2 beta2 appendage carries R879A mutation; inhibition, % at 10 µM; actives 0.31% (n = 340,000); AID 504490, 2011;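 active means inhibition above a set limit, near 3 SD of compounds lacking own fluorescence, cut at about 54% in these data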;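 further: plate controls were DMSO wells for no effect and 5 µM unlabelled arrestin peptide for full effect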
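system = GST-tagged AP2 beta2-adaptin appendage (R879A) on 4 µm glutathione beads | reagent = FITC-labelled arrestin peptide probe, 50 nM final | schedule = compound with beads 12 min RT, then probe 1 h RT | signal = HyperCyt-sampled flow cytometry, FL1 channel, ex 488/em 535 nm | read-out = percent response from loss of bead-bound FITC fluorescence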
* marks the source's active call; other numbers are inactive results; ! = not active in a repeat.

How did Nc1ccc(C(=O)N/N=C\C=C\c2ccc([N+](=O)[O-])cc2)cc1 do in these assays?
T cell modulator: 657.3; LANA-H2A inh: 0.8; Pemphigus Ab inh: 44.4*; HDAC3 inh: -4.2; Arrestin-AP2 inh: -4.0

How did Oc1ccc(/C=N/Nc2ccnc3cc(Cl)ccc23)cc1O do in these assays?
T cell modulator: 153.7; LANA-H2A inh: 4.9; Pemphigus Ab inh: 105.2; HDAC3 inh: -2.4; Arrestin-AP2 inh: -3.5

Results for COc1ccccc1C(=O)Nc1ccc2c(c1)nc1n2CCN(Cc2ccccc2)C1 ?
T cell modulator: inactive; LANA-H2A inh: 16.3*; Pemphigus Ab inh: 108.6; HDAC3 inh: -7.1; Arrestin-AP2 inh: 19.5

How did Cc1ccc(OC(C)C(=O)Nc2ccc(F)cc2)c([N+](=O)[O-])n1 (stereo not drawn) do in these assays?
T cell modulator: 132.5; LANA-H2A inh: -1.2; Pemphigus Ab inh: 109.3; HDAC3 inh: -0.9; Arrestin-AP2 inh: 2.8

How did CCN(CC)c1ccc(S(=O)(=O)N2CCCCC2)cc1NC(=O)C1CCC1 do in these assays?
T cell modulator: 399.2; LANA-H2A inh: 71.1*; Pemphigus Ab inh: 115.3; HDAC3 inh: 2.8; Arrestin-AP2 inh: 34.1

What do the screens show for `O=C(NCCCN1CCCC1=O)c1cc2ccccc2o1`?
T cell modulator: 416.8; Pemphigus Ab inh: 96.6; Arrestin-AP2 inh: 2.7

How did COc1ccc(NC(C)=O)cc1S(=O)(=O)N1CCN(Cc2cccs2)CC1 do in these assays?
T cell modulator: 389.4; LANA-H2A inh: 0.0; Pemphigus Ab inh: 107.7; HDAC3 inh: 2.0; Arrestin-AP2 inh: 3.8

How did Nc1cc(OC(=O)c2cccs2)nn1S(=O)(=O)c1ccc(F)cc1 do in these assays?
T cell modulator: 465.5; LANA-H2A inh: 0.3; Pemphigus Ab inh: 103.8; HDAC3 inh: 70.0*; Arrestin-AP2 inh: -0.7

How did CN(C(=O)CCOc1ccccc1)c1c(N)n(Cc2ccccc2)c(=O)[nH]c1=O do in these assays?
T cell modulator: 262.8; Pemphigus Ab inh: 63.4*; Arrestin-AP2 inh: -4.0

What do the screens show for `CC(=O)c1nn(-c2ccccc2)cc1C(=O)c1ccc(C)cc1`?
T cell modulator: 748.5; LANA-H2A inh: 5.7; Pemphigus Ab inh: 102.5; HDAC3 inh: 6.3; Arrestin-AP2 inh: 0.6

How did COCCN(C(=O)/C=C/c1ccccc1)c1nnc(-c2cccnc2)s1 do in these assays?
T cell modulator: 541.6; LANA-H2A inh: 56.1*; Pemphigus Ab inh: 87.7; HDAC3 inh: -4.5; Arrestin-AP2 inh: 4.0

How did CCN1CCN(c2nc(N)c([N+](=O)[O-])c(Nc3ccc(C)cc3)n2)CC1 do in these assays?
T cell modulator: 289.1; LANA-H2A inh: 18.7*; Pemphigus Ab inh: 79.8; HDAC3 inh: -3.0; Arrestin-AP2 inh: -3.7

Results for CN(C)S(=O)(=O)c1ccc(Cl)c(NC(=O)COC(=O)CN2C(=O)NC(C)(C)C2=O)c1 ?
T cell modulator: 586.1; LANA-H2A inh: -5.1; Pemphigus Ab inh: 96.5; HDAC3 inh: -1.4; Arrestin-AP2 inh: 29.9

What do the screens show for `O=C(CN1CCN(CC(=O)Nc2ccccc2Cc2ccccc2)CC1)Nc1ccccc1Cl`?
T cell modulator: 282.4; LANA-H2A inh: -2.0; Pemphigus Ab inh: 106.5; HDAC3 inh: -2.9; Arrestin-AP2 inh: -15.8

What do the screens show for `CCOc1ccc(NC(=O)c2ccncc2)cc1`?
T cell modulator: 188.6; LANA-H2A inh: -0.1; Pemphigus Ab inh: 103.5; HDAC3 inh: 1.5; Arrestin-AP2 inh: -1.6

How did Cn1nc(CC(=O)Nc2ccc(N3CCN(C(=O)OC(C)(C)C)CC3)cc2)c2ccccc2c1=O do in these assays?
T cell modulator: 164.4; LANA-H2A inh: -1.8; Pemphigus Ab inh: 85.7*; HDAC3 inh: -3.2; Arrestin-AP2 inh: 22.9

What do the screens show for `CCN(CC)c1ccc(S(=O)(=O)N2CCOCC2)cc1NC(=O)C1CC1`?
T cell modulator: 157.2; Pemphigus Ab inh: 99.5; Arrestin-AP2 inh: 26.0

What do the screens show for `CCC(C(=O)NC1CC(C)(C)NC(C)(C)C1)c1ccccc1` (stereo not drawn)?
T cell modulator: 357.9; LANA-H2A inh: 13.5*; Pemphigus Ab inh: 106.0; HDAC3 inh: 1.9; Arrestin-AP2 inh: -1.9

How did Cc1ccc(NC(=O)c2c3c(nc4ccccc24)CCC3)cc1 do in these assays?
T cell modulator: 153.9; LANA-H2A inh: 1.2; Pemphigus Ab inh: 107.1; HDAC3 inh: -1.2; Arrestin-AP2 inh: 6.4

Results for O=C(CN1C(=O)S/C(=C\c2ccc(F)cc2)C1=O)NC1C=CS(=O)(=O)C1 (stereo not drawn) ?
T cell modulator: 464.3; LANA-H2A inh: 1.3; HDAC3 inh: -3.0; Arrestin-AP2 inh: 43.0

Results for C[C@@H]1CN([C@H](C)CO)C(=O)c2cccc(NC(=O)NC3CCCCC3)c2O[C@@H]1CN(C)C(=O)Nc1ccc(C(F)(F)F)cc1 ?
T cell modulator: 894.5; LANA-H2A inh: -0.1; Pemphigus Ab inh: 108.0; HDAC3 inh: 28.4*; Arrestin-AP2 inh: -3.9

Results for O=C(COC(=O)c1cc[n+]([O-])cc1)Nc1ccccc1Sc1ccccc1 ?
T cell modulator: 327.6; LANA-H2A inh: 140.4*; Pemphigus Ab inh: 110.2; HDAC3 inh: -2.7; Arrestin-AP2 inh: 11.8

Results for CCCn1c(SCC(=O)NCc2ccc3c(c2)OCO3)n[nH]c1=O ?
T cell modulator: 295.9; LANA-H2A inh: -2.6; HDAC3 inh: 0.8; Arrestin-AP2 inh: -9.0

How did Cc1noc(C)c1S(=O)(=O)N1CCN(c2ccc([N+](=O)[O-])cc2)CC1 do in these assays?
T cell modulator: 297.9; LANA-H2A inh: 14.7*; Pemphigus Ab inh: 99.3; HDAC3 inh: -1.1; Arrestin-AP2 inh: -0.4

What do the screens show for `CCOc1ccc(N(CC(=O)NCc2ccc(Cl)cc2)S(=O)(=O)c2ccccc2)cc1`?
T cell modulator: 373.9; LANA-H2A inh: 4.1; Pemphigus Ab inh: -57.1*; HDAC3 inh: -3.2; Arrestin-AP2 inh: -7.6

What do the screens show for `Cc1ccc(C(=O)OCN2C(=O)c3ccccc3C2=O)cc1S(=O)(=O)N1CCOCC1`?
T cell modulator: 331.4; LANA-H2A inh: -4.1; Pemphigus Ab inh: 101.4; HDAC3 inh: 1.0; Arrestin-AP2 inh: -0.5

Results for COc1ccc(S(=O)(=O)N(C)C[C@H]2Oc3c(NC(=O)Nc4ccc(C(F)(F)F)cc4)cccc3C(=O)N([C@H](C)CO)C[C@@H]2C)cc1 ?
T cell modulator: 447.0; LANA-H2A inh: -3.8; Pemphigus Ab inh: 103.8; HDAC3 inh: 32.3*; Arrestin-AP2 inh: -1.8
